Laboratory results as given in paper PMC3086726 (Nuclear medicine and biology, 2010).
Like-named read-outs stand apart in the source and are kept apart here. Values belong to the substance of their own block, whether it stands above or below them.

Experiments:
[1] = design: species or system CF-1 mice; conditions: mouse
[2] = Stability of 99mTc-cyclized analogues to cysteine challenge; assay type: physicochemical; conditions: pH 7.4, 37 °C
[3] = In vitro stability of 99mTc-cyclized analogues in PBS; assay type: physicochemical; conditions: pH 7.4, 37 °C
Method in brief: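 Test peptides were labelled with 99mTc by exchange from 99mTc-glucoheptonate (pH 7.9–8.1, 60 °C, 30 min), purified by radio-RP-HPLC, mixed with gentisic acid and evaporated. They were diluted in PBS or 1 mM cysteine, adjusted to pH 7.4 and incubated at 37 °C. Aliquots at 1, 2, 4 and 24 h were analysed by RP-HPLC for % intact. Replicate measurements used radio-TLC on C18 (10% ammonium acetate; 1:1 TFA-water/acetonitrile).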

[4] = assay type: in vitro ADME; conditions: mouse, serum, pH 7.4
[5] = mouse, cited from earlier work

In vivo biodistribution, Adrenals ([1]; 150 ug, 1 h): 0.63 ± 0.19 %ID/g
In vivo biodistribution, Blood ([1]; 150 ug, 1 h): 1.38 ± 0.15 %ID/g
In vivo biodistribution, Kidney ([1]; 150 ug, 1 h): 2.97 ± 0.19 %ID/g
In vivo biodistribution, Lg. Int ([1]; 150 ug, 1 h): 0.56 ± 0.04 %ID/g
In vivo biodistribution, Liver ([1]; 150 ug, 1 h): 1.78 ± 0.59 %ID/g
In vivo biodistribution, Muscle ([1]; 150 ug, 1 h): 0.43 ± 0.05 %ID/g
In vivo biodistribution, Pancreas ([1]; 150 ug, 1 h): 0.54 ± 0.10 %ID/g
In vivo biodistribution, Sm. lnt ([1]; 150 ug, 1 h): 24.29 ± 3.21 %ID/g
In vivo biodistribution, Spleen ([1]; 150 ug, 1 h): 0.47 ± 0.07 %ID/g
In vivo biodistribution, Stomach ([1]; 150 ug, 1 h): 5.69 ± 0.45 %ID/g
In vivo biodistribution, Adrenals ([1]; 1 h): 0.36 ± 0.04 %ID/g
In vivo biodistribution, Blood ([1]; 1 h): 0.95 ± 0.12 %ID/g
In vivo biodistribution, Kidney ([1]; 1 h): 2.61 ± 0.64 %ID/g
In vivo biodistribution, Lg. Int ([1]; 1 h): 0.53 ± 0.08 %ID/g
In vivo biodistribution, Liver ([1]; 1 h): 1.60 ± 0.17 %ID/g
In vivo biodistribution, Muscle ([1]; 1 h): 0.26 ± 0.02 %ID/g
In vivo biodistribution, Pancreas ([1]; 1 h): 0.46 ± 0.15 %ID/g
In vivo biodistribution, Sm. lnt ([1]; 1 h): 20.28 ± 3.58 %ID/g
In vivo biodistribution, Spleen ([1]; 1 h): 0.38 ± 0.09 %ID/g
In vivo biodistribution, Stomach ([1]; 1 h): 2.95 ± 1.42 %ID/g
In vivo biodistribution, Adrenals ([1]; 4 h): 0.22 ± 0.07 %ID/g
In vivo biodistribution, Blood ([1]; 4 h): 0.34 ± 0.04 %ID/g
In vivo biodistribution, Kidney ([1]; 4 h): 1.43 ± 0.34 %ID/g
In vivo biodistribution, Lg. Int ([1]; 4 h): 28.18 ± 4.57 %ID/g
In vivo biodistribution, Liver ([1]; 4 h): 0.47 ± 0.15 %ID/g
In vivo biodistribution, Muscle ([1]; 4 h): 0.08 ± 0.04 %ID/g
In vivo biodistribution, Pancreas ([1]; 4 h): 0.15 ± 0.03 %ID/g
In vivo biodistribution, Sm. lnt ([1]; 4 h): 1.94 ± 0.50 %ID/g
In vivo biodistribution, Spleen ([1]; 4 h): 0.12 ± 0.01 %ID/g
In vivo biodistribution, Stomach ([1]; 4 h): 3.88 ± 0.54 %ID/g
In vivo biodistribution, Adrenals ([1]; 24 h): 0.03 ± 0.01 %ID/g
In vivo biodistribution, Blood ([1]; 24 h): 0.06 ± 0.01 %ID/g
In vivo biodistribution, Kidney ([1]; 24 h): 0.48 ± 0.10 %ID/g
In vivo biodistribution, Lg. Int ([1]; 24 h): 1.18 ±0.66 %ID/g
In vivo biodistribution, Liver ([1]; 24 h): 0.11 ± 0.01 %ID/g
In vivo biodistribution, Muscle ([1]; 24 h): 0.01 ± 0.01 %ID/g
In vivo biodistribution, Pancreas ([1]; 24 h): 0.02 ± 0.01 %ID/g
In vivo biodistribution, Sm. lnt ([1]; 24 h): 0.22 ± 0.04 %ID/g
In vivo biodistribution, Spleen ([1]; 24 h): 0.04 ± 0.01 %ID/g
In vivo biodistribution, Stomach ([1]; 24 h): 0.61 ± 0.15 %ID/g
percent intact 99mTc-analogue post purification ([2]; 10 mM Cys, 1 h): 99.4 ± 0.3%
percent intact 99mTc-analogue post purification ([2]; 10 mM Cys, 2 h): 99.1 ± 0.5%
percent intact 99mTc-analogue post purification ([2]; 10 mM Cys, 4 h): 99.3 ± 0.1%
percent intact 99mTc-analogue post purification ([2]; 10 mM Cys, 24 h): 93.3 ± 0.7%
percent intact 99mTc-analogue post purification ([3]; 1 h): 98.3 ± 0.5%
percent intact 99mTc-analogue post purification ([3]; 2 h): 98.0 ± 0.2%
percent intact 99mTc-analogue post purification ([3]; 4 h): 97.8 ± 0.9%
percent intact 99mTc-analogue post purification ([3]; 24 h): 94.1 ± 1.4%
percent intact 99mTc-analogue post purification ([4]; 1 h): 96.7 ± 0.8%
percent intact 99mTc-analogue post purification ([4]; 2 h): 97.1 ± 0.7%
percent intact 99mTc-analogue post purification ([4]; 4 h): 97.0 ± 0.2%
percent intact 99mTc-analogue post purification ([4]; 24 h): 94.7 ± 2.4%
Substance: ^99mTc-Ac-Cys^1,Tyr^3-octreotate [99mTc-2]

In vivo biodistribution, Adrenals ([1]; 150 ug, 1 h): 2.18 ± 0.69 %ID/g
In vivo biodistribution, Blood ([1]; 150 ug, 1 h): 4.31 ± 0.44 %ID/g
In vivo biodistribution, Kidney ([1]; 150 ug, 1 h): 8.00 ± 1.74 %ID/g
In vivo biodistribution, Lg. Int ([1]; 150 ug, 1 h): 1.70 ± 0.18 %ID/g
In vivo biodistribution, Liver ([1]; 150 ug, 1 h): 6.47 ± 1.64 %ID/g
In vivo biodistribution, Muscle ([1]; 150 ug, 1 h): 0.68 ± 0.06 %ID/g
In vivo biodistribution, Pancreas ([1]; 150 ug, 1 h): 2.08 ± 0.31 %ID/g
In vivo biodistribution, Sm. lnt ([1]; 150 ug, 1 h): 10.91 ± 2.12 %ID/g
In vivo biodistribution, Spleen ([1]; 150 ug, 1 h): 1.74 ± 0.24 %ID/g
In vivo biodistribution, Stomach ([1]; 150 ug, 1 h): 14.18 ± 4.97 %ID/g
In vivo biodistribution, Adrenals ([1]; 1 h): 1.53 ± 0.30 %ID/g
In vivo biodistribution, Blood ([1]; 1 h): 3.81 ± 0.10 %ID/g
In vivo biodistribution, Kidney ([1]; 1 h): 12.05 ± 2.14 %ID/g
In vivo biodistribution, Lg. Int ([1]; 1 h): 2.55 ± 0.21 %ID/g
In vivo biodistribution, Liver ([1]; 1 h): 4.17 ± 0.34 %ID/g
In vivo biodistribution, Muscle ([1]; 1 h): 0.53 ± 0.06 %ID/g
In vivo biodistribution, Pancreas ([1]; 1 h): 1.49 ± 0.06 %ID/g
In vivo biodistribution, Sm. lnt ([1]; 1 h): 15.48 ± 3.35 %ID/g
In vivo biodistribution, Spleen ([1]; 1 h): 1.30 ± 0.17 %ID/g
In vivo biodistribution, Stomach ([1]; 1 h): 11.69 ± 10.10 %ID/g
In vivo biodistribution, Adrenals ([1]; 4 h): 0.86 ± 0.43 %ID/g
In vivo biodistribution, Blood ([1]; 4 h): 1.50 ± 0.29 %ID/g
In vivo biodistribution, Kidney ([1]; 4 h): 6.54 ± 0.23 %ID/g
In vivo biodistribution, Lg. Int ([1]; 4 h): 22.09 ± 4.99 %ID/g
In vivo biodistribution, Liver ([1]; 4 h): 1.58 ± 0.06 %ID/g
In vivo biodistribution, Muscle ([1]; 4 h): 0.25 ± 0.06 %ID/g
In vivo biodistribution, Pancreas ([1]; 4 h): 0.55 ± 0.04 %ID/g
In vivo biodistribution, Sm. lnt ([1]; 4 h): 2.02 ± 0.67 %ID/g
In vivo biodistribution, Spleen ([1]; 4 h): 0.55 ± 0.13 %ID/g
In vivo biodistribution, Stomach ([1]; 4 h): 7.54 ± 4.16 %ID/g
In vivo biodistribution, Adrenals ([1]; 24 h): 0.12 ± 0.03 %ID/g
In vivo biodistribution, Blood ([1]; 24 h): 0.15 ± 0.02 %ID/g
In vivo biodistribution, Kidney ([1]; 24 h): 2.04 ± 0.37 %ID/g
In vivo biodistribution, Lg. Int ([1]; 24 h): 3.08 ± 1.60 %ID/g
In vivo biodistribution, Liver ([1]; 24 h): 0.39 ± 0.03 %ID/g
In vivo biodistribution, Muscle ([1]; 24 h): 0.05 ± 0.02 %ID/g
In vivo biodistribution, Pancreas ([1]; 24 h): 0.07 ± 0.01 %ID/g
In vivo biodistribution, Sm. lnt ([1]; 24 h): 0.68 ± 0.20 %ID/g
In vivo biodistribution, Spleen ([1]; 24 h): 0.08 ± 0.01 %ID/g
In vivo biodistribution, Stomach ([1]; 24 h): 1.26 ± 0.49 %ID/g
uptake in the various tissues and organs relative to TATE and 99mTc-2 ([1]; in vivo): two to four times higher
percent intact 99mTc-analogue post purification ([2]; 1 mM Cys, 1 h): 97.1 ± 3.3%
percent intact 99mTc-analogue post purification ([2]; 1 mM Cys, 2 h): 95.1 ± 2.7%
percent intact 99mTc-analogue post purification ([2]; 1 mM Cys, 4 h): 87.2 ± 1.0%
percent intact 99mTc-analogue post purification ([2]; 1 mM Cys, 24 h): 81.7 ± 1.8%
percent intact 99mTc-analogue post purification ([2]; 10 mM Cys, 1 h): 60.1 ± 5.1%
percent intact 99mTc-analogue post purification ([2]; 10 mM Cys, 2 h): 55.8 ± 6.9%
percent intact 99mTc-analogue post purification ([2]; 10 mM Cys, 4 h): 38.9 ± 3.7%
percent intact 99mTc-analogue post purification ([2]; 10 mM Cys, 24 h): 22.9 ± 4.5%
percent intact 99mTc-analogue post purification ([3]; 1 h): 90.2 ± 2.4%
percent intact 99mTc-analogue post purification ([3]; 2 h): 83.4 ± 5.2%
percent intact 99mTc-analogue post purification ([3]; 4 h): 76.3 ± 3.4%
percent intact 99mTc-analogue post purification ([3]; 24 h): 52.0 ± 5.6%
percent intact 99mTc-analogue post purification ([4]; 1 h): 91.4 ± 1.8%
percent intact 99mTc-analogue post purification ([4]; 2 h): 81.7 ± 4.1%
percent intact 99mTc-analogue post purification ([4]; 4 h): 81.4 ± 4.7%
percent intact 99mTc-analogue post purification ([4]; 24 h): 51.2 ± 4.4%
Substance: ^99mTc-Ac-Tyr^3-octreotate [99mTc-1]

percent intact 99mTc-analogue post purification ([2]; 1 mM Cys, 1 h): 95.8 ± 2.4%
percent intact 99mTc-analogue post purification ([2]; 1 mM Cys, 2 h): 85.3 ± 4.0%
percent intact 99mTc-analogue post purification ([2]; 1 mM Cys, 4 h): 77.8 ± 3.3%
percent intact 99mTc-analogue post purification ([2]; 1 mM Cys, 24 h): 45.0 ± 5.8%
percent intact 99mTc-analogue post purification ([2]; 10 mM Cys, 1 h): 63.9 ± 4.1%
percent intact 99mTc-analogue post purification ([2]; 10 mM Cys, 2 h): 53.3 ± 3.5%
percent intact 99mTc-analogue post purification ([2]; 10 mM Cys, 4 h): 42.5 ± 5.6%
percent intact 99mTc-analogue post purification ([2]; 10 mM Cys, 24 h): 15.0 ± 8.3%
percent intact 99mTc-analogue post purification ([3]; 1 h): 86.2 ± 5.4%
percent intact 99mTc-analogue post purification ([3]; 2 h): 73.7 ± 4.3%
percent intact 99mTc-analogue post purification ([3]; 4 h): 60.4 ± 1.8%
percent intact 99mTc-analogue post purification ([3]; 24 h): 37.9 ± 7.7%
percent intact 99mTc-analogue post purification ([4]; 1 h): 97.4 ± 1.9%
percent intact 99mTc-analogue post purification ([4]; 2 h): 97.1 ± 1.5%
percent intact 99mTc-analogue post purification ([4]; 4 h): 95.2 ± 1.7%
percent intact 99mTc-analogue post purification ([4]; 24 h): 57.6 ± 7.5%
Substance: ^99mTc-Tyr^3-octreotate [99mTc-TATE]
In vivo biodistribution, Adrenals ([5]; 4 h): 0.14 ± 0.06 %ID/g
In vivo biodistribution, Blood ([5]; 4 h): 0.44 ± 0.05 %ID/g
In vivo biodistribution, Kidney ([5]; 4 h): 1.37 ± 0.29 %ID/g
In vivo biodistribution, Lg. Int ([5]; 4 h): 60.20 ± 6.39 %ID/g
In vivo biodistribution, Liver ([5]; 4 h): 0.66 ± 0.03 %ID/g
In vivo biodistribution, Muscle ([5]; 4 h): 0.05 ± 0.01 %ID/g
In vivo biodistribution, Pancreas ([5]; 4 h): 0.19 ± 0.06 %ID/g
In vivo biodistribution, Sm. lnt ([5]; 4 h): 2.08 ± 1.08 %ID/g
In vivo biodistribution, Spleen ([5]; 4 h): 0.20 ± 0.02 %ID/g
In vivo biodistribution, Stomach ([5]; 4 h): 4.82 ± 0.95 %ID/g
In vivo biodistribution, Adrenals ([5]; 24 h): 0.01 ± 0.01 %ID/g
In vivo biodistribution, Blood ([5]; 24 h): 0.05 ± 0.01 %ID/g
In vivo biodistribution, Kidney ([5]; 24 h): 0.60 ± 0.05 %ID/g
In vivo biodistribution, Lg. Int ([5]; 24 h): 0.59 ± 0.24 %ID/g
In vivo biodistribution, Liver ([5]; 24 h): 0.22 ± 0.03 %ID/g
In vivo biodistribution, Muscle ([5]; 24 h): 0.01 ± 0.01 %ID/g
In vivo biodistribution, Pancreas ([5]; 24 h): 0.03 ± 0.01 %ID/g
In vivo biodistribution, Sm. lnt ([5]; 24 h): 0.19 ± 0.01 %ID/g
In vivo biodistribution, Spleen ([5]; 24 h): 0.05 ± 0.01 %ID/g
In vivo biodistribution, Stomach ([5]; 24 h): 0.69 ± 0.23 %ID/g
